# Measurements as given in ChEMBL document CHEMBL1148715, “Liver-targeted prodrugs of 2'-C-methyladenosine for therapy of hepatitis C virus infection” (J Med Chem, 2007).
# How the values were obtained:
# [1] = test system: Hepatocyte; test: Activation of prodrug to corresponding nucleoside triphosphate in Sprague-Dawley rat hepatocytes at 25 uM after 2 hrs; format: cell-based
# Outline: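 Freshly isolated hepatocytes from fed Sprague–Dawley rats (250–300 g), >85% trypan blue viable, 20 mg/mL wet weight. Incubated 2 h at 37 °C in Krebs–bicarbonate buffer with 20 mM glucose and 1 mg/mL BSA; compound added from DMSO stock. Extract reconstituted in water; 2'-C-methyl-ATP measured by LC-MS/MS against an authentic triphosphate standard.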
# [2] = test system: Liver; test: Drug level in Sprague-Dawley rat liver at 50 mg/kg, po after 3 hrs; format: ADME, organism-based; design: dose 50 mg/kg, route oral; conditions: in vivo
# Outline: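 Sprague–Dawley rats dosed by oral gavage in PEG-400. Liver (~1 g) taken at 3 h, snap-frozen, then homogenized in 3 volumes ice-cold 70% methanol with 20 mM EDTA/EGTA. Clarified supernatant dried and reconstituted. NTP measured by ion-pair LC-MS/MS ([…]/78.8) against a 0.01–30 μM 2'-C-methyl-ATP calibration curve; reported as nmol/g liver.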
# [3] = Solubility in citrate buffer at pH 5.1; format: physicochemical
# [4] = Oral bioavailability in Sprague-Dawley rat; format: ADME, organism-based; conditions: in vivo
# Outline: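 Rats given the prodrug iv (10 mg/kg) and orally (50 mg/kg, PEG-400; fasted, food returned a few hours after dosing). Liver NTP followed over time by LC-MS/MS. Bioavailability taken as the ratio of liver NTP AUC, oral versus iv.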
# [5] = Chemical stability at pH 7.0; format: physicochemical; conditions: buffer
# Outline: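 Half-life measured in pH 7 buffer at 25 °C.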
# [6] = Aqueous solubility of the compound; format: physicochemical
Compound,Activity [1] [nmol/g],Activity [2] [nmol/g],other results
C[C@@]1(O)[C@H](O)[C@@H](COP2(=O)OCCC(c3ccccn3)O2)O[C@H]1n1cnc2c(N)ncnc21 (some centres not stated),93,–,–
C[C@@]1(O)[C@H](O)[C@@H](COP2(=O)OCCC(c3ccc(C#N)cc3)O2)O[C@H]1n1cnc2c(N)ncnc21 (some centres not stated),41,–,–
COc1cc(C2CCOP(=O)(OC[C@H]3O[C@@H](n4cnc5c(N)ncnc54)[C@](C)(O)[C@@H]3O)O2)ccn1 (some centres not stated),93,–,–
CC(C)[C@H](N)C(=O)O[C@@H]1[C@@H](COP2(=O)OCCC(c3cccc(Cl)c3)O2)O[C@@H](n2cnc3c(N)ncnc32)[C@]1(C)O (some centres not stated),117,3.1,–
C[C@@]1(O)[C@H](O)[C@@H](COP2(=O)OCCC(c3cc(F)cc(F)c3)O2)O[C@H]1n1cnc2c(N)ncnc21 (some centres not stated),250,4.1,–
Cc1cncc(C2CCOP(=O)(OC[C@H]3O[C@@H](n4cnc5c(N)ncnc54)[C@](C)(O)[C@@H]3O)O2)c1 (some centres not stated),73,–,–
C[C@@]12OC(=O)O[C@@H]1[C@@H](COP1(=O)OCCC(c3cc(F)cc(F)c3)O1)O[C@H]2n1cnc2c(N)ncnc21 (some centres not stated),113,11.2,–
C[C@@]12OC(=O)O[C@@H]1[C@@H](COP1(=O)OCCC(c3ccc(Cl)c(Cl)c3)O1)O[C@H]2n1cnc2c(N)ncnc21 (some centres not stated),97,11.8,–
CCCCCOC(=O)Nc1ncnc2c1ncn2[C@@H]1O[C@H](COP2(=O)OCCC(c3cccc(Cl)c3)O2)[C@@H](O)[C@@]1(C)O (some centres not stated),73,1.6,–
C[C@@]1(O)[C@H](O)[C@@H](CO)O[C@H]1n1cnc2c(N)ncnc21,209,–,–
C[C@@]12OC(=O)O[C@@H]1[C@@H](COP1(=O)OCC[C@@H](c3ccncc3)O1)O[C@H]2n1cnc2c(N)ncnc21 (some centres not stated),185,28.3,solubility [3]: 0.45 mg/mL; bioavailability [4]: 39%; half-life [5]: 13 h; solubility [6]: 0.45 mg/mL
C[C@@]1(O)[C@H](O)[C@@H](COP2(=O)OCCC(c3cc(Cl)cc(Cl)c3)O2)O[C@H]1n1cnc2c(N)ncnc21 (some centres not stated),585,2.4,–
C[C@@]12OC(=O)O[C@@H]1[C@@H](COP1(=O)OCCC(c3cc(Cl)cc(Cl)c3)O1)O[C@H]2n1cnc2c(N)ncnc21 (some centres not stated),49,5,–
C[C@@]12OC(=O)O[C@@H]1[C@@H](COP1(=O)OCC[C@@H](c3cccc(Cl)c3)O1)O[C@H]2n1cnc2c(N)ncnc21 (some centres not stated),296,29.2,–
C[C@@]12OC(=O)O[C@@H]1[C@@H](COP1(=O)OCCC(c3cccc(F)c3)O1)O[C@H]2n1cnc2c(N)ncnc21 (some centres not stated),313,22.9,–
C[C@@]1(O)[C@H](O)[C@@H](COP2(=O)OCCC(c3cc(F)ccc3Br)O2)O[C@H]1n1cnc2c(N)ncnc21 (some centres not stated),72,–,–
C[C@@]1(O)[C@H](O)[C@@H](COP2(=O)OCCC(c3cc(F)ccc3F)O2)O[C@H]1n1cnc2c(N)ncnc21 (some centres not stated),139,–,–
C[C@@]1(O)[C@H](O)[C@@H](COP2(=O)OCCC(c3cccc(F)c3F)O2)O[C@H]1n1cnc2c(N)ncnc21 (some centres not stated),323,8.2,–

# Second part, led by results:
Activity [1] [nmol/g],Activity [2] [nmol/g],Compound,other results
396,2,C[C@@]1(O)[C@H](O)[C@@H](COP2(=O)OCCC(c3ccc(Cl)c(Cl)c3)O2)O[C@H]1n1cnc2c(N)ncnc21 (some centres not stated),–
137,–,C[C@@]1(O)[C@H](O)[C@@H](COP2(=O)OCCC(c3cccc(C#N)c3)O2)O[C@H]1n1cnc2c(N)ncnc21 (some centres not stated),–
99,–,C[C@@]1(O)[C@H](O)[C@@H](COP2(=O)OCCC(c3cccc(Br)c3)O2)O[C@H]1n1cnc2c(N)ncnc21 (some centres not stated),–
73,–,C[C@@]1(O)[C@H](O)[C@@H](COP2(=O)OCCC(c3cccnc3)O2)O[C@H]1n1cnc2c(N)ncnc21 (some centres not stated),–
194,–,C[C@@]1(O)[C@H](O)[C@@H](COP2(=O)OCCC(c3cncc(Br)c3)O2)O[C@H]1n1cnc2c(N)ncnc21 (some centres not stated),–
47,3.6,"C[C@@]1(O)[C@H](O)[C@@H](COP2(=O)OCC[C@@H](c3ccncc3)O2)O[C@H]1n1cnc2c(N)ncnc21 (single isomer, unassigned)",–
122,–,C[C@@]1(O)[C@H](O)[C@@H](COP2(=O)OCCC(c3ccccc3Br)O2)O[C@H]1n1cnc2c(N)ncnc21 (some centres not stated),–
328,4.1,C[C@@]1(O)[C@H](O)[C@@H](COP2(=O)OCCC(c3cccc(F)c3)O2)O[C@H]1n1cnc2c(N)ncnc21 (some centres not stated),–
389,2.9,C[C@@]1(O)[C@H](O)[C@@H](COP2(=O)OCC[C@@H](c3cccc(Cl)c3)O2)O[C@H]1n1cnc2c(N)ncnc21 (some centres not stated),–
328,–,C[C@@]1(O)[C@H](O)[C@@H](COP2(=O)OCCC(c3ccc(Cl)c(F)c3)O2)O[C@H]1n1cnc2c(N)ncnc21 (some centres not stated),–
